Measured values: ChEMBL document CHEMBL1221249, “Synthesis and in vitro binding studies of piperazine-alkyl-naphthamides: impact of homology and sulphonamide/carboxamide bioisosteric replacement on the affinity for 5-HT1A, alpha2A, D4.2, D3 and D2L receptors” (Bioorg Med Chem Lett, 2010)

How the values were obtained:
[1] = target: D(3) dopamine receptor (Rattus norvegicus, UniProt P19020); test: Displacement of [3H]spiperone from rat dopamine D3 receptor after 60 mins
[2] = target: T1, D(2) dopamine receptor (Homo sapiens, UniProt P14416); test: Displacement of [3H]spiperone from human D2L receptor after 60 mins
How it was run: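 Cloned human D2L receptor membranes from transfected cells were incubated 60 min at 27 °C with [3H]-spiperone (0.2 nM). Buffer was 50 mM Tris-HCl pH 7.4 with 10 mM MgCl2 and 1 mM EDTA, and haloperidol (10 µM) defined non-specific binding. Bound radioactivity was collected on 0.3% PEI-soaked GF/C filters and measured by scintillation counting.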

[3] = target: D(3) dopamine receptor (Rattus norvegicus) (UniProt P19020); test: Displacement of [3H]-spiperone from rat D3 receptor after 60 mins
[4] = target: D(4) dopamine receptor (Homo sapiens) (UniProt P21917); test: Displacement of [3H]-YM-09151-2 from human D4.2 receptor after 60 mins
[5] = target: 5-hydroxytryptamine receptor 1A (Homo sapiens) (UniProt P08908); test: Displacement of [3H]8-OH-DPAT from human 5-HT1A receptor after 60 mins
[6] = target: T1, D(2) dopamine receptor; test: Displacement of [3H]spiperone from human D2L receptor at 1 uM after 60 mins

Sequence of D(4) dopamine receptor (Homo sapiens) (P21917 whole entry, looked up): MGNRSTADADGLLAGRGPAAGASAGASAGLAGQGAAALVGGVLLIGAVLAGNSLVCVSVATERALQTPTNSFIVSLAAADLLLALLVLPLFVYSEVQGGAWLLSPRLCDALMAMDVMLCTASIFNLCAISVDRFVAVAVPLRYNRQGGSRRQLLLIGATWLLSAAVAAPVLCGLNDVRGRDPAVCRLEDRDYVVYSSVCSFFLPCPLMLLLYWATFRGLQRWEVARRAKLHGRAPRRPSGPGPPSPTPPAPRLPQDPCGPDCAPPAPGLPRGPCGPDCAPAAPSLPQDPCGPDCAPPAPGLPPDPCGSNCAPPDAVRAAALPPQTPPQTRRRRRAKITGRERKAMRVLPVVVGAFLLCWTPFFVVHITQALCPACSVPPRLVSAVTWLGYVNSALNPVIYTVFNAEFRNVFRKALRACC
Sequence of D(3) dopamine receptor (P19020 whole entry): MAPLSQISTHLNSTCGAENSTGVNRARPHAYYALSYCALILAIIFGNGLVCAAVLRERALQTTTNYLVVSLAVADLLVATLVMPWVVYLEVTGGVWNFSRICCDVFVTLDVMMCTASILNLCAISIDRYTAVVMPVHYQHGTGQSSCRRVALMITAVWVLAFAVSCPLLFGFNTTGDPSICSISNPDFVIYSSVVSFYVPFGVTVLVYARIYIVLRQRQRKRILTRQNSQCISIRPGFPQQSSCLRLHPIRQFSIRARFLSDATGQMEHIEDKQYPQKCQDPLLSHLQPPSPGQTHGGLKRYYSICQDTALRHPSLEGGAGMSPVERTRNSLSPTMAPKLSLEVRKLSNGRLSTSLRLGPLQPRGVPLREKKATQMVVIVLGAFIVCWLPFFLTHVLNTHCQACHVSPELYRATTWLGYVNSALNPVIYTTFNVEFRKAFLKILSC
T1 sequence (P14416 whole entry): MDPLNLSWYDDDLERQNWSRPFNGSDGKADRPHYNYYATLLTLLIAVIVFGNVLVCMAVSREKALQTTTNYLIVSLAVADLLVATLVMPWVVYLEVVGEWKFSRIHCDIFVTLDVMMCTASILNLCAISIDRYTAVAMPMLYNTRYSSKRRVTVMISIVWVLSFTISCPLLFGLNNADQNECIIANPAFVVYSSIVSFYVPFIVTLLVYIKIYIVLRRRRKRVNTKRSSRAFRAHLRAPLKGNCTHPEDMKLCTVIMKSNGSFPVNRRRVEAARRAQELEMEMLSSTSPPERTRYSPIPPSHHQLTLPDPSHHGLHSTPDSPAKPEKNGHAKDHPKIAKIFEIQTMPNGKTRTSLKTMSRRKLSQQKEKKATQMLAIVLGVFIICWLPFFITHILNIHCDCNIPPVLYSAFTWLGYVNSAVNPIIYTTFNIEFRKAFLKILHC
Sequence of 5-hydroxytryptamine receptor 1A (Homo sapiens) (P08908 whole entry, looked up): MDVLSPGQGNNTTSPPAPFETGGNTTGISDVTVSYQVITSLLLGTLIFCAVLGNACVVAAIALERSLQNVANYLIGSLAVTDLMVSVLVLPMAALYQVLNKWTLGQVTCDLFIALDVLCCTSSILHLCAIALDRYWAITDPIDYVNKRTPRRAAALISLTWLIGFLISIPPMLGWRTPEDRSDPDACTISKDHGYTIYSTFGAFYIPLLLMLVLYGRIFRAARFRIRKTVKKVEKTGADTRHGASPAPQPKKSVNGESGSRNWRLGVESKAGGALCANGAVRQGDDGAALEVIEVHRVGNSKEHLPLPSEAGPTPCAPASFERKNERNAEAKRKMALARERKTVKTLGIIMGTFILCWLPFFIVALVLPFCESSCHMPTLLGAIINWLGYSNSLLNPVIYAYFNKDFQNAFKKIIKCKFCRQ

Row | SMILES | Ki [1] | Ki [2] | Ki [3] | Ki [4] | Ki [5] | inhibition [6]
1 | COc1ccccc1N1CCN(CCCCCCNS(=O)(=O)c2ccc3ccccc3c2)CC1 | ≤ 45 nM | 99 nM | 1.97 nM | 9.62 nM | 2.87 nM | 
2 | COc1ccccc1N1CCN(CCCNS(=O)(=O)c2ccc3ccccc3c2)CC1 | 101 nM | 132 nM | 58.5 nM | 112 nM | 4.64 nM | 
3 | COc1ccccc1N1CCN(CCCCNC(=O)c2ccc3ccccc3c2)CC1 |  |  |  |  |  | 30%
4 | COc1ccccc1N1CCN(CCCNC(=O)c2ccc3ccccc3c2)CC1 | 71 nM |  | 175 nM | 17.8 nM | 4.59 nM | 46%
5 | COc1ccccc1N1CCN(CCNC(=O)c2ccc3ccccc3c2)CC1 | 113 nM | 890 nM | 66 nM |  |  | 
6 | COc1ccccc1N1CCN(CCNS(=O)(=O)c2ccc3ccccc3c2)CC1 | 348 nM |  | 56 nM | 24.4 nM | 5.19 nM | 44%
7 | COc1ccccc1N1CCN(CCCCCNC(=O)c2ccc3ccccc3c2)CC1 | 9.36 nM | 254 nM | 13 nM | 54 nM | 11.1 nM | 
8 | COc1ccccc1N1CCN(CCCCCNS(=O)(=O)c2ccc3ccccc3c2)CC1 | 84 nM | 438 nM | 12.5 nM |  |  | 
9 | COc1ccccc1N1CCN(CCCCCCNC(=O)c2ccc3ccccc3c2)CC1 | 96 nM | 121 nM | 0.56 nM |  |  | 
10 | COc1ccccc1N1CCN(CCCCNS(=O)(=O)c2ccc3ccccc3c2)CC1 | 79 nM | 46.5 nM | 27.5 nM | 62 nM | 4.1 nM | 
